Reference: ChEMBL document CHEMBL5058577, “EUbOPEN Chemogenomics Library 2 (Multiplex)” (2022)

Test system: U2OS
Assay: Multiplex assay against U2OS
Assay type: toxicity, cell-based
Settings: human
Summary of the method: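 On a CQ1 microscope at 37°C and 5% CO2, live cells were imaged after compound addition. They had been stained at seeding with Hoechst33342, BioTracker Green Microtubule Cytoskeleton Dye, MitoTracker Red and Annexin V Alexa Fluor 680. CellPathfinder machine-learning gating assigned cells to Hoechst high-intensity objects or normal cells, normal cells to healthy, pyknosed or fragmented nuclei, and pyknosed cells to mitotic or apoptotic. Tubulin, mitochondrial-mass and membrane-permeability phenotypes are per cents of healthy-nucleus cells.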

[1] = 12 h, 1 µM, compound concentration 1 uM, replicate 1
[2] = 12 h, 1 µM, compound concentration 1 uM, replicate 2
[3] = 12 h, 10 µM, compound concentration 10 uM, replicate 1
[4] = 12 h, 10 µM, compound concentration 10 uM, replicate 2
[5] = 24 h, 1 µM, compound concentration 1 uM, replicate 1
[6] = 24 h, 1 µM, compound concentration 1 uM, replicate 2
[7] = 24 h, 10 µM, compound concentration 10 uM, replicate 1
[8] = 24 h, 10 µM, compound concentration 10 uM, replicate 2
[9] = 48 h, 1 µM, compound concentration 1 uM, replicate 1
[10] = 48 h, 1 µM, compound concentration 1 uM, replicate 2
[11] = 48 h, 10 µM, compound concentration 10 uM, replicate 1
[12] = 48 h, 10 µM, compound concentration 10 uM, replicate 2

## C[C@@H]1C[C@H]2[C@@H]3CCC4=CC(=O)C=C[C@]4(C)[C@@]3(F)[C@@H](O)C[C@]2(C)[C@@]1(O)C(=O)CO [DEXAMETHASONE]
[1]
  Population Apoptotic (%): 77%
  Population Fragmented Nuclei (%): 21%
  Population Healthy Nuclei (%): 70%
  Population Hoechst High Intensity Objects (%): 2%
  Population Membrane Permeable-Phenotype (%): 2%
  Population Mitochondria Different-Phenotype (%): 0%
  Population Mitotic Cells (%): 22%
  Population Normal (%): 97%
  Population Pyknosed Nuclei (%): 7%
  Population Tubulin-Different-Phenotype (%): 1%
  Total Cell Count: 238
[2]
  Population Apoptotic (%): 80%
  Population Fragmented Nuclei (%): 20%
  Population Healthy Nuclei (%): 75%
  Population Hoechst High Intensity Objects (%): 0%
  Population Membrane Permeable-Phenotype (%): 4%
  Population Mitochondria Different-Phenotype (%): 1%
  Population Mitotic Cells (%): 20%
  Population Normal (%): 99%
  Population Pyknosed Nuclei (%): 4%
  Population Tubulin-Different-Phenotype (%): 3%
  Total Cell Count: 124
[3]
  Population Apoptotic (%): 80%
  Population Fragmented Nuclei (%): 20%
  Population Healthy Nuclei (%): 69%
  Population Hoechst High Intensity Objects (%): 2%
  Population Membrane Permeable-Phenotype (%): 6%
  Population Mitochondria Different-Phenotype (%): 1%
  Population Mitotic Cells (%): 19%
  Population Normal (%): 97%
  Population Pyknosed Nuclei (%): 9%
  Population Tubulin-Different-Phenotype (%): 2%
  Total Cell Count: 319
[4]
  Population Apoptotic (%): 84%
  Population Fragmented Nuclei (%): 16%
  Population Healthy Nuclei (%): 76%
  Population Hoechst High Intensity Objects (%): 0%
  Population Membrane Permeable-Phenotype (%): 7%
  Population Mitochondria Different-Phenotype (%): 2%
  Population Mitotic Cells (%): 15%
  Population Normal (%): 100%
  Population Pyknosed Nuclei (%): 7%
  Population Tubulin-Different-Phenotype (%): 3%
[5]
  Population Apoptotic (%): 96%
  Population Fragmented Nuclei (%): 19%
  Population Healthy Nuclei (%): 71%
  Population Hoechst High Intensity Objects (%): 2%
  Population Membrane Permeable-Phenotype (%): 4%
  Population Mitochondria Different-Phenotype (%): 2%
  Population Mitotic Cells (%): 4%
  Population Normal (%): 97%
  Population Pyknosed Nuclei (%): 8%
  Population Tubulin-Different-Phenotype (%): 2%
  Total Cell Count: 288
[6]
  Population Apoptotic (%): 90%
  Population Fragmented Nuclei (%): 18%
  Population Healthy Nuclei (%): 73%
  Population Membrane Permeable-Phenotype (%): 6%
  Population Mitochondria Different-Phenotype (%): 0%
  Population Mitotic Cells (%): 9%
  Population Pyknosed Nuclei (%): 7%
  Population Tubulin-Different-Phenotype (%): 4%
[7]
  Population Apoptotic (%): 82%
  Population Fragmented Nuclei (%): 17%
  Population Healthy Nuclei (%): 74%
  Population Hoechst High Intensity Objects (%): 1%
  Population Membrane Permeable-Phenotype (%): 6%
  Population Mitochondria Different-Phenotype (%): 0%
  Population Mitotic Cells (%): 17%
  Population Normal (%): 98%
  Population Pyknosed Nuclei (%): 7%
  Population Tubulin-Different-Phenotype (%): 2%
  Total Cell Count: 378
[8]
  Population Apoptotic (%): 75%
  Population Fragmented Nuclei (%): 14%
  Population Healthy Nuclei (%): 79%
  Population Hoechst High Intensity Objects (%): 0%
  Population Mitochondria Different-Phenotype (%): 2%
  Population Mitotic Cells (%): 25%
  Population Normal (%): 99%
  Population Pyknosed Nuclei (%): 5%
  Total Cell Count: 219
[9]
  Population Apoptotic (%): 84%
  Population Fragmented Nuclei (%): 20%
  Population Healthy Nuclei (%): 72%
  Population Hoechst High Intensity Objects (%): 1%
  Population Membrane Permeable-Phenotype (%): 1%
  Population Mitochondria Different-Phenotype (%): 1%
  Population Mitotic Cells (%): 16%
  Population Normal (%): 98%
  Population Pyknosed Nuclei (%): 6%
  Population Tubulin-Different-Phenotype (%): 0%
  Total Cell Count: 391
[10]
  Population Apoptotic (%): 71%
  Population Fragmented Nuclei (%): 17%
  Population Healthy Nuclei (%): 74%
  Population Hoechst High Intensity Objects (%): 2%
  Population Membrane Permeable-Phenotype (%): 3%
  Population Mitochondria Different-Phenotype (%): 3%
  Population Mitotic Cells (%): 28%
  Population Normal (%): 97%
  Population Pyknosed Nuclei (%): 7%
  Population Tubulin-Different-Phenotype (%): 4%
  Total Cell Count: 186
[11]
  Population Apoptotic (%): 92%
  Population Fragmented Nuclei (%): 14%
  Population Healthy Nuclei (%): 77%
  Population Hoechst High Intensity Objects (%): 2%
  Population Membrane Permeable-Phenotype (%): 4%
  Population Mitochondria Different-Phenotype (%): 1%
  Population Mitotic Cells (%): 7%
  Population Normal (%): 97%
  Population Pyknosed Nuclei (%): 8%
  Population Tubulin-Different-Phenotype (%): 1%
  Total Cell Count: 497
[12]
  Population Apoptotic (%): 86%
  Population Fragmented Nuclei (%): 16%
  Population Healthy Nuclei (%): 76%
  Population Membrane Permeable-Phenotype (%): 5%
  Population Mitochondria Different-Phenotype (%): 0%
  Population Mitotic Cells (%): 13%
  Population Pyknosed Nuclei (%): 7%
  Total Cell Count: 294

## O=C(O)Cc1ccccc1Nc1c(Cl)cccc1Cl [DICLOFENAC]
[1]
  Population Apoptotic (%): 90%
  Population Fragmented Nuclei (%): 15%
  Population Healthy Nuclei (%): 78%
  Population Hoechst High Intensity Objects (%): 5%
  Population Membrane Permeable-Phenotype (%): 4%
  Population Mitochondria Different-Phenotype (%): 4%
  Population Mitotic Cells (%): 10%
  Population Normal (%): 94%
  Population Pyknosed Nuclei (%): 6%
  Population Tubulin-Different-Phenotype (%): 4%
  Total Cell Count: 164
[2]
  Population Apoptotic (%): 84%
  Population Fragmented Nuclei (%): 13%
  Population Healthy Nuclei (%): 76%
  Population Hoechst High Intensity Objects (%): 0%
  Population Membrane Permeable-Phenotype (%): 5%
  Population Mitochondria Different-Phenotype (%): 2%
  Population Mitotic Cells (%): 15%
  Population Normal (%): 99%
  Population Pyknosed Nuclei (%): 10%
  Population Tubulin-Different-Phenotype (%): 2%
[3]
  Population Apoptotic (%): 75%
  Population Fragmented Nuclei (%): 20%
  Population Healthy Nuclei (%): 68%
  Population Hoechst High Intensity Objects (%): 2%
  Population Membrane Permeable-Phenotype (%): 8%
  Population Mitochondria Different-Phenotype (%): 4%
  Population Mitotic Cells (%): 25%
  Population Normal (%): 97%
  Population Pyknosed Nuclei (%): 11%
  Population Tubulin-Different-Phenotype (%): 4%
  Total Cell Count: 258
[4]
  Population Apoptotic (%): 72%
  Population Fragmented Nuclei (%): 14%
  Population Healthy Nuclei (%): 76%
  Population Hoechst High Intensity Objects (%): 3%
  Population Mitochondria Different-Phenotype (%): 3%
  Population Mitotic Cells (%): 27%
  Population Normal (%): 96%
  Population Pyknosed Nuclei (%): 9%
  Population Tubulin-Different-Phenotype (%): 8%
[5]
  Population Apoptotic (%): 92%
  Population Fragmented Nuclei (%): 15%
  Population Healthy Nuclei (%): 76%
  Population Hoechst High Intensity Objects (%): 4%
  Population Membrane Permeable-Phenotype (%): 2%
  Population Mitochondria Different-Phenotype (%): 2%
  Population Mitotic Cells (%): 7%
  Population Normal (%): 95%
  Population Pyknosed Nuclei (%): 7%
  Population Tubulin-Different-Phenotype (%): 2%
  Total Cell Count: 191
[6]
  Population Apoptotic (%): 87%
  Population Fragmented Nuclei (%): 19%
  Population Healthy Nuclei (%): 70%
  Population Hoechst High Intensity Objects (%): 3%
  Population Membrane Permeable-Phenotype (%): 5%
  Population Mitotic Cells (%): 12%
  Population Normal (%): 96%
  Population Pyknosed Nuclei (%): 10%
  Total Cell Count: 165
[7]
  Population Apoptotic (%): 72%
  Population Fragmented Nuclei (%): 17%
  Population Healthy Nuclei (%): 72%
  Population Hoechst High Intensity Objects (%): 0%
  Population Membrane Permeable-Phenotype (%): 3%
  Population Mitochondria Different-Phenotype (%): 1%
  Population Mitotic Cells (%): 27%
  Population Normal (%): 99%
  Population Pyknosed Nuclei (%): 10%
  Population Tubulin-Different-Phenotype (%): 2%
  Total Cell Count: 311
[8]
  Population Apoptotic (%): 81%
  Population Fragmented Nuclei (%): 15%
  Population Healthy Nuclei (%): 77%
  Population Hoechst High Intensity Objects (%): 1%
  Population Membrane Permeable-Phenotype (%): 5%
  Population Mitochondria Different-Phenotype (%): 2%
  Population Mitotic Cells (%): 18%
  Population Normal (%): 98%
  Population Pyknosed Nuclei (%): 7%
  Population Tubulin-Different-Phenotype (%): 4%
  Total Cell Count: 153
[9]
  Population Apoptotic (%): 100%
  Population Fragmented Nuclei (%): 17%
  Population Healthy Nuclei (%): 71%
  Population Hoechst High Intensity Objects (%): 4%
  Population Membrane Permeable-Phenotype (%): 4%
  Population Mitochondria Different-Phenotype (%): 2%
  Population Mitotic Cells (%): 0%
  Population Normal (%): 95%
  Population Pyknosed Nuclei (%): 10%
  Population Tubulin-Different-Phenotype (%): 2%
  Total Cell Count: 271
[10]
  Population Apoptotic (%): 83%
  Population Fragmented Nuclei (%): 15%
  Population Healthy Nuclei (%): 70%
  Population Hoechst High Intensity Objects (%): 3%
  Population Mitochondria Different-Phenotype (%): 4%
  Population Mitotic Cells (%): 16%
  Population Normal (%): 96%
  Population Pyknosed Nuclei (%): 14%
  Population Tubulin-Different-Phenotype (%): 4%
  Total Cell Count: 216
[11]
  Population Apoptotic (%): 86%
  Population Fragmented Nuclei (%): 16%
  Population Healthy Nuclei (%): 73%
  Population Hoechst High Intensity Objects (%): 2%
  Population Membrane Permeable-Phenotype (%): 6%
  Population Mitochondria Different-Phenotype (%): 1%
  Population Mitotic Cells (%): 13%
  Population Normal (%): 97%
  Population Pyknosed Nuclei (%): 10%
  Population Tubulin-Different-Phenotype (%): 2%
  Total Cell Count: 436
[12]
  Population Apoptotic (%): 100%
  Population Fragmented Nuclei (%): 12%
  Population Healthy Nuclei (%): 75%
  Population Hoechst High Intensity Objects (%): 1%
  Population Mitotic Cells (%): 0%
  Population Normal (%): 98%
  Population Pyknosed Nuclei (%): 11%
  Population Tubulin-Different-Phenotype (%): 6%
  Total Cell Count: 220
